From ChEMBL document CHEMBL1151777, “Quantitating the concentration of Py-Im polyamide-fluorescein conjugates in live cells” (Bioorg Med Chem Lett, 2008)
The source made the active and inactive calls. No cut-off for these calls is given here.

Tests used:
HeLa [1] = test: Cytotoxicity against human HeLa cells assessed as cell viability by trypan blue assay; format: functional
Method in brief: (§1)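 Following 12-14 h polyamide exposure (0, 0.4, 2 or 10 μM final) at 37°C, 5% CO2, cells were trypsinized, pelleted and resuspended in HBSS (no Mg2+/Ca2+, 2.5 mg/mL BSA, 10 mM HEPES, pH 7.0-7.2). Viability was checked by trypan blue staining before flow cytometry.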

DNA = test: Binding affinity to calf thymus DNA at 2 uM assessed as fluorescence enhancement by steady-state fluorimetry relative to control; format: nucleic-acid assay; details: Bos taurus
Method in brief: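 Sonicated calf thymus DNA serially diluted in supplemented medium (0 to 1000 μM bp), polyamide at 2 μM final. Excitation 490 nm, emission scanned 500-650 nm, 2 nm slits, room temperature. Enhancement taken as the DNA-bound fluorescence relative to the DNA-free emission.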

U-251 [2] = test: Induction of nuclear localization in human U251 cells at 2 uM after 12 to 14 hrs by confocal laser scanning microscopy; format: functional, cell-based
Method in brief: (§2)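 Live cells were incubated 12-14 h at 37°C, 5% CO2 with 2 µM polyamide and imaged directly by confocal microscopy with fluorescein filters. Nuclear staining was scored qualitatively against medium fluorescence; a positive score means nuclear signal exceeds that of the medium.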

[3] = Drug uptake in nucleus of human U251 cells at 2 uM after 12 to 14 hrs by confocal microscopy in presence of calf thymus DNA; format: ADME, cell-based; details: u-251, 2 µM
Method in brief: (§3)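 Cells grown 24 h in glass-bottom dishes, then given 2 µM polyamide in fresh medium for 12-14 h at 37°C, 5% CO2, and imaged live with a 40× oil objective using fluorescein filters. Calibration standards were polyamide serial dilutions in medium with 500 μM bp sonicated calf thymus DNA. Nuclear concentration was interpolated from the linear calibration curve. At least three images per condition, at least ten cells per image; cell cycles unsynchronized.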

[4] = Binding affinity to DNA 5'WTWCGW3' sequence
Method in brief: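 Labeled DNA equilibrated with polyamide 14-16 h at 22°C in 10 mM Tris-HCl, 10 mM KCl, 10 mM MgCl2, 5 mM CaCl2, pH 7.0, then cleaved with DNase I. Binding isotherms built from normalized theta values.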

HeLa [5] = test: Drug level in human HeLa cells at 0.4 uM after 12 to 14 hrs flow cytometry; format: ADME, cell-based
Method in brief: (§4)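 Cells at 1.33×10^5 cells/mL grown 24 h, medium replaced, polyamide added at 0, 0.4, 2 or 10 μM final, 12-14 h at 37°C, 5% CO2. Washed, resuspended in HBSS at 5×10^5 cells/mL. 10,000 cells per sample read in the fluorescein channel. Fluorophores per cell interpolated from a linear curve of the five highest Rainbow bead peaks, then divided by a modeled nuclear volume of 1×10^-12 L (cylinder, radius 10 µm, height 5 µm).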

U-251 [6] = test: Drug level in human U251 cells at 2 uM after 12 to 14 hrs flow cytometry; format: ADME, cell-based; details: u-251, 2 µM; method in brief: as §4
[7] = Drug uptake in nucleus of human HeLa cells at 2 uM after 12 to 14 hrs by confocal microscopy in presence of calf thymus DNA; format: ADME, cell-based; method in brief: as §3
HeLa [8] = test: Drug level in human HeLa cells at 2 uM after 12 to 14 hrs flow cytometry; format: ADME, cell-based; method in brief: as §4
HeLa [9] = test: Induction of nuclear localization in human HeLa cells at 2 uM after 12 to 14 hrs by confocal laser scanning microscopy; format: functional, cell-based; method in brief: as §2
U-251 [10] = test: Drug level in human U251 cells at 10 uM after 12 to 14 hrs flow cytometry; format: ADME, cell-based; details: u-251, 10 µM; method in brief: as §4
U-251 [11] = test: Drug level in human U251 cells at 0.4 uM after 12 to 14 hrs flow cytometry; format: ADME, cell-based; details: u-251, 0.4 µM; method in brief: as §4
HeLa [12] = test: Drug level in human HeLa cells at 10 uM after 12 to 14 hrs flow cytometry; format: ADME, cell-based; method in brief: as §4
U-251 [13] = test: Cytotoxicity against human U251 cells assessed as cell viability by trypan blue assay; format: functional; method in brief: as §1
HeLa [14] = test: Inhibition of VEGF expression in human HeLa cells by quantitative RT-PCR; format: functional, cell-based

## Cn1cc(NC(=O)c2cc(NC(=O)c3nc(NC(=O)c4cc(NC(=O)[C@H](N)CCNC(=O)c5nc(NC(=O)c6cc(NC(=O)c7cc(NC(=O)c8sccc8Cl)cn7C)cn6C)cn5C)cn4C)cn3C)cn2C)cc1C(=O)NCCC(=O)NCCCNC(=S)Nc1ccc(-c2c3ccc(=O)cc-3oc3cc(O)ccc23)c(C(=O)O)c1
HeLa [1]
  Activity: >95%
DNA
  fold change (FC): 14
U-251 [2]
  Activity: Active
[3]
  Drug uptake: 1.6 µM
[4]
  Ka: 3.8 ×10⁹ /M
HeLa [5]
  Drug uptake: 0.02 µM
U-251 [6]
  Drug uptake: 0.34 µM
[7]
  Drug uptake: 0.5 µM
HeLa [8]
  Drug uptake: 0.09 µM
HeLa [9]
  Activity: Active
U-251 [10]
  Drug uptake: 0.84 µM
U-251 [11]
  Drug uptake: 0.09 µM
HeLa [12]
  Drug uptake: 0.2 µM
U-251 [13]
  Activity: >95%
HeLa [14]
  Activity: Active
